Ten molecules from ChEMBL document CHEMBL1144171, “Novel hypoglycemic dihydropyridones serendipitously discovered from O- versus C-alkylation in the synthesis of VMAT2 antagonists” (Bioorg Med Chem Lett, 2008) can be followed below.

For data set [1], the system named is Rattus norvegicus. Nature of the data set: Hypoglycemic activity in fasted Lewis rat at 2 mg/kg, iv administered 30 mins prior to glucose stimulation measured after 120 mins by glucose tolerance test. Type of data set: functional, organism-based. On the set-up: dose 2 mg/kg. In outline:
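Lewis rats fasted 6 h received drug iv at −30 min (2mg/kg), then glucose 2g/kg ip at 0 min; blood glucose followed 120 min. AUC IPGTT by trapezoidal rule, SEM (n=5); drug versus vehicle compared by Student's t test.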

Data set [2] addresses Dipeptidyl peptidase 4 (Homo sapiens) (UniProt P27487). In words: Inhibition of DPP4 upto 10 uM.
The test system of data set [3] is Rattus norvegicus. Nature of the data set: Toxicity in Lewis rat assessed as tonic seizure at 2 mg/kg. Format: organism-based. On the set-up: dose 2 mg/kg. The note with it: in vivo.

Calls of active or inactive are those of the source. No cut-off for these calls is given here.

Sequence of Dipeptidyl peptidase 4 (Homo sapiens) (P27487 whole entry, looked up): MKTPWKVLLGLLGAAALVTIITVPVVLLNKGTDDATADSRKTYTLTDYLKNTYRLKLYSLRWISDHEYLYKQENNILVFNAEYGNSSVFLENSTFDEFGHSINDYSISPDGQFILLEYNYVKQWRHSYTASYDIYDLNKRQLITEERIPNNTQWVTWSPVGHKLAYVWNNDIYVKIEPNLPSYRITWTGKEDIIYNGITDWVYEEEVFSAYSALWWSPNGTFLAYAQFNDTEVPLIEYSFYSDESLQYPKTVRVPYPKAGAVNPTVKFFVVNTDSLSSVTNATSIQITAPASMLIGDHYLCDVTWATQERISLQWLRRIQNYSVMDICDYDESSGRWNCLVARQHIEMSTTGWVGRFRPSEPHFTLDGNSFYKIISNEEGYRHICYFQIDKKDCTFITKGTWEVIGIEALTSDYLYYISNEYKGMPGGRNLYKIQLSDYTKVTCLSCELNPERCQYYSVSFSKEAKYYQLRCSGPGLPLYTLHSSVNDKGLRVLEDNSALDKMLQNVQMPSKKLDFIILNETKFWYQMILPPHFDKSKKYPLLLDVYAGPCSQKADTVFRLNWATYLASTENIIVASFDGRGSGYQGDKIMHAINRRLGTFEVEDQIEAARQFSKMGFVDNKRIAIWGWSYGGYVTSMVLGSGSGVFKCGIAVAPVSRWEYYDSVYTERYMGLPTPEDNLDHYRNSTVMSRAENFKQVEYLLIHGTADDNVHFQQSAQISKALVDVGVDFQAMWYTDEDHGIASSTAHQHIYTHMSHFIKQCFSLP

`COC1=CC(=O)N2CCc3cc(OC)c(OC)cc3C2C1` (stereo not drawn): in the data set on Rattus norvegicus [1], the result was Active.

Turning to `COC1=CC(=O)OC(c2ccc(OC)c(OC)c2)C1` (stereo not drawn), the outcome with Rattus norvegicus [1] was inactive.

Regarding `COc1cc2c(cc1OC)C1CC(OCC(C)C)=CC(=O)N1CC2` (stereo not drawn), the result in the data set with Rattus norvegicus [1] was Active.

For `COc1ccc(C2CC(OCC(C)C)=CC(=O)N2)cc1OC` (stereo not drawn), the outcome in data set [2] was inactive. Moreover, in the data set with Rattus norvegicus [3], the Activity result is given as “Non-toxic”. The result with Rattus norvegicus [1] was Active.

Turning to `COc1cc2c(cc1OC)[C@@H]1C[C@H](O)[C@@H](CC(C)C)CN1CC2`, the Activity result with Rattus norvegicus [3] was “Toxic”. Further, the result in the data set on Rattus norvegicus [1] was Active.

For the molecule `COc1ccc(C2CC(=O)CC(=O)N2)cc1OC` (stereo not drawn), the result in the data set on Rattus norvegicus [1] was inactive.

Consider `COc1cc2c(cc1OC)C1CC(=O)C(CC(C)C)CN1CC2` (stereo not drawn) [TETRABENAZINE], for which the Activity result with Rattus norvegicus [3] is listed as “Toxic”.

`COc1ccc(C2CC(OCC(C)C)=CC(=O)O2)cc1OC` (stereo not drawn): in the data set with Rattus norvegicus [1], the outcome was inactive.

With `COc1ccc(-c2cc(OCC(C)C)cc(=O)[nH]2)cc1OC`, the result in the data set on Rattus norvegicus [1] was inactive.

On to `COc1ccc(C2CC(O)C(CC(C)C)CN2)cc1OC` (stereo not drawn), for which the outcome with Rattus norvegicus [1] was Active.
